Source: PubChem BioAssay
ABCG2 block – human ABCG2 inhibition, ABCB1 as counter-screen; Q9UNQ0; IgMXP3 cells, JC-1 efflux, flow cytometry; inhibition, % at 6.6 µM; 190,000 compounds, 0.1% hits;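 active = inhibition above 80%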;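 also: 0% = DMSO and 100% = nicardipine control wells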
Target sequence (Q9UNQ0 whole entry, looked up): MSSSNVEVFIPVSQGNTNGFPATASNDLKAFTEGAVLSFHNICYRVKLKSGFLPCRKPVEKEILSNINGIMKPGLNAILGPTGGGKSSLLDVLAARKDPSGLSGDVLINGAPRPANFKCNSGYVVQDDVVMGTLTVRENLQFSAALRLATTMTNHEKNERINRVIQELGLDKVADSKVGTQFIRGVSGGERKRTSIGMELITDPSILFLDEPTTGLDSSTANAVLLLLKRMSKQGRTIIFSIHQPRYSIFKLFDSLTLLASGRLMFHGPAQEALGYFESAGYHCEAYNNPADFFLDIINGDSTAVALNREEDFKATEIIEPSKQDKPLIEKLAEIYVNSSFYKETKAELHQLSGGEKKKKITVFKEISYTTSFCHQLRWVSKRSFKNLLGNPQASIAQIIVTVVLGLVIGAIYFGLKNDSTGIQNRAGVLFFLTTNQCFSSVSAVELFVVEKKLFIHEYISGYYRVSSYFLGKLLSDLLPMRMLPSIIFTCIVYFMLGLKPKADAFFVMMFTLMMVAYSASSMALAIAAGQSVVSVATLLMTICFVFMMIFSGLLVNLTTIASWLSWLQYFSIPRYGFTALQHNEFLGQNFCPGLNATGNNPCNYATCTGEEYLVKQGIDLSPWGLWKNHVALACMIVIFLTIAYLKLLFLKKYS
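material = IgMXP3 (ABCG2) plus far-red-tagged CCRF-Adr (ABCB1) cells | amount = 3 million cells/mL, equal mix of both lines | also added = JC-1 transporter substrate | dosing = one concentration, 6.6 µM final | schedule = 10 min at 25 °C | measured by = flow cytometric JC-1 green MFI at 530 nm | read-out basis = percent efflux inhibition, scaled nicardipine 100% to DMSO 0%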
Lmaj promast – Leishmania major promastigote growth inhibition; Leishmania major promastigotes, resazurin fluorescence viability; inhibition, % at 10 µM; 200,000 compounds, 9% hits;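 also: promastigotes grown with compound for 44 hours at 28 °C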
ABCB1 inh – inhibitors of human ABCB1 transporter, ABCG2 counter-screen; 190,000 compounds, 0.067% hits; CCRF-Adr cells, JC-1 efflux, flow cytometry; P08183; inhibition, % at 6.6 µM; in the data active = inhibition above about 40%;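 also: 0% = vehicle and 100% = reference inhibitor; higher value means more JC-1 retained so stronger ABCB1 efflux block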
Avidin fluor – avidin bead compound fluorescence profile. AID 1775. fluorescence (KMESF) at 10 µM. Avidin beads, compound fluorescence 488/530 nm, flow cytometry; hits give high values. 220,000 compounds, 0.38% hits; in the data active = fluorescence above about 47
GSH bead fluor – GSH bead compound fluorescence profile; GSH beads flow cytometry, compound fluorescence 488/530 nm; hits give high values; fluorescence (KMESF) at 10 µM; 190,000 compounds, 0.25% hits; AID 1776; in the data active = fluorescence above about 89;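 also: glutathione beads carrying GST-tagged Bcl family fusion proteins plus one bare bead set; values are compound well signal with DMSO vehicle wells as background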
PKD1 kinase inh – inhibitors of human PKD1 kinase; Q15139; PKD1 kinase fluorescence polarization assay; inhibition, % (concentration not given with the values); 200,000 compounds, 0.056% hits; AID 797
* hit, by the source's call; x = not tested or not shown. The sample as a whole holds a higher share of hits than the screen did. Rule as the data show it, unless noted: active = inhibition above about 50%; inactive = the rest.

SMILES	ABCG2 block	Lmaj promast	ABCB1 inh	Avidin fluor	GSH bead fluor	PKD1 kinase inh
O=C(CN1CCN(Cc2ccccc2)CC1)Nc1cccc(S(=O)(=O)N2CCCCCC2)c1	-3	79*	2	9	16	-3
O=C(Nc1cnn(C23CC4CC(CC(C4)C2)C3)c1)c1cnn2c(C(F)(F)F)cc(-c3ccco3)nc12	51	82*	2	21	22	-9
Clc1ccc(Cn2c(-c3cccnc3Cl)nc3ccccc32)c(Cl)c1	2	99*	1	6	16	-1
COc1ccc(CCN(Cc2nc3ccccc3c(=O)[nH]2)C(=O)c2ccco2)cc1	6	-5	3	13	22	-15
CCC(=O)Nc1cccc(C(=O)/C=C/c2ccccc2)c1	18	100*	1	10	9	2
CCOc1ccc(C2C([N+](=O)[O-])=C(C)N(C)C(=O)N2C)cc1OC (stereo not given)	2	56*	1	10	27	2
Cc1ccc(-c2cnc3n2CCCCC3)cc1	0	-2	0	22	7	-8
COc1cc(-c2nnc(COC(=O)c3c4c(nc5ccccc35)CCCC4)o2)cc(OC)c1OC	27	-4	16	11	35	8
CCOc1cc(C)c(Cl)cc1S(=O)(=O)NCc1ccc2c(c1)OCO2	4	100*	0	10	27	5
O=C1C2C3C=CC(C2C(=O)N1C1CCCCC1)C1C2C(=O)N(C4CCCCC4)C(=O)C2C31 (stereo not given)	0	9	1	15	17	-19
Cc1ccc(C(=O)NC(=S)NCCCN2CCOCC2)cc1	10	65*	1	11	9	2
COc1ccc(Cn2c(CCC(=O)Nc3ccc(C)cc3)nc3cccnc32)cc1	3	8	2	53*	36	-4
C=CCNCCCOc1ccc(C)cc1Br	4	94*	0	7	11	-8
O=C1CSC(c2ccc(F)cc2)N1c1nnc(C23CC4CC(CC(C4)C2)C3)s1 (stereo not given)	34	1	1	14	35	-1
COc1ccc(C2CC(c3cccs3)=NN2S(C)(=O)=O)cc1 (stereo not given)	x	x	x	6	x	x
O=C(CCCN1C(=O)/C(=C\c2ccccc2)SC1=S)Nc1ccc(O)cc1	1	39	0	10	21	-7
CCC(NC(=O)Nc1cc(C)on1)(C(F)(F)F)C(F)(F)F	x	x	x	4	x	x
O=C(CSC1=NCCS1)N1CCOCC1	8	-1	1	8	249*	8
Cc1cc(/C=N\NC(=O)CC(=O)NC2CCCCC2)c(C)n1-c1cccc(Cl)c1Cl	-3	95*	0	7	21	12
COC(=O)C1=C(C)N(c2ccc(Cl)c(Cl)c2)C(=O)C1	8	80*	1	39	20	3
CCOC(=O)c1cnc2ccc(OCC)cc2c1N1CCN(c2ccccc2OC)CC1	8	32	3	9	28	-8
COc1cccc(/C=N/NC(=O)c2c(C)nc3ccc(Br)cn23)c1	7	12	1	10	28	2
O=C(C1CCC1)N1CCc2cc(S(=O)(=O)NCCN3CCN(c4ccccc4F)CC3)ccc21	7	9	4	11	13	-16
CCCC(=O)n1nc(-c2ccc(C)cc2)nc1NCc1ccco1	0	8	0	2	9	-5
O=C(Nc1ccc(S(=O)(=O)N2CCCCCC2)cc1)c1ccco1	7	-3	0	9	12	0
SMILES	ABCG2 block	Lmaj promast	ABCB1 inh	Avidin fluor	GSH bead fluor	PKD1 kinase inh
CCOc1ccc(NC(=S)Nc2ccc(OCc3ccccc3)cc2)cc1	13	52*	2	8	6	2
CCOC(=O)/C(C#N)=C/c1cc2ccccc2nc1N1CCCCC1	16	88*	3	12	18	-2
Cc1ccc(N/N=C(\C#N)C(N)=S)cc1C	3	50*	0	10	18	-5
O=C(C(c1ccccc1)c1ccccc1)N1CCN(Cc2ccc(Br)cc2)CC1	1	26	0	10	15	-2
COc1ccc(-c2[nH]ncc2CN2CCC(c3ccncc3)CC2)cc1F	x	x	x	5	x	x
Cc1cc(C)n2nc(C(=O)OCCOc3ccc(F)cc3)nc2n1	1	-15	0	11	23	-3
COc1ccc(-n2nnc3c(SCC(=O)NCC4CCCO4)ncnc32)cc1 (stereo not given)	4	75*	1	34	13	-1
Cc1ccc(NC(NC(=O)OCCn2c([N+](=O)[O-])cnc2C)C(Cl)(Cl)Cl)cc1 (stereo not given)	-3	13	0	7	17	-6
NC(=NCCc1ccc(Cl)cc1)NS(=O)(=O)c1ccc(F)cc1	3	2	1	6	10	-8
CCOCCCNCc1cccc(OCc2ccc(F)cc2)c1	2	99*	1	16	11	-17
Cc1cnc(C(=O)Nc2nnc(SCc3c(Cl)cccc3Cl)s2)cn1	2	56*	0	12	7	-3
CSc1nc(N2CCOCC2)c2ccccc2n1	-2	51*	-3	8	40	-2
CCOc1ccc2nc(NC(=O)C3CCN(c4cnccn4)CC3)sc2c1	0	70*	0	5	19	1
Cc1ccc(S(=O)(=O)N(C)Cc2ccc(C(=O)N/N=C/c3ccc(OC(F)F)cc3OC(F)F)cc2)cc1	-16	55*	-1	12	22	-3
O=C(NCc1ccccc1)c1ccc(S(=O)(=O)N2CCCc3ccccc32)cc1	2	20	2	38	14	0
O=C(O)c1cc(-c2ccc(O)cc2)on1	-1	-10	0	7	26	-3
O=S(=O)(c1cnc(Cl)c(Cl)c1)N1CCN(c2ncccn2)CC1	x	x	x	8	x	x
Cc1ccc(OCCCCn2ccnc2C)c(C)c1	1	89*	1	9	17	-4
CC1CCN(S(=O)(=O)c2ccc(NC(=O)CN3CCCC(C)C3)cc2)CC1 (stereo not given)	2	89*	1	21	11	4
CC1CCCCN1C(=O)C(Cc1ccccc1)N1C(=O)C2CCCCC2C1=O (stereo not given)	3	62*	x	14	10	-6
COc1cc(Cl)c(S(=O)(=O)NCCCN2CCOCC2)cc1Cl	3	93*	1	3	66	-3
CC(C)(C)c1ccc(C(=O)NNc2cc(N3CCOCC3)nc(N3CCOCC3)n2)cc1	13	4	6	9	13	5
O=C(NC1CC1)C1=C[C@H](C2CCCCC2)C[C@H](OCCCCO)O1	x	x	x	8	x	x
